A short description of assay [1]: reduced viability of SK-BR-3 breast cancer cells – cell-based, 24 h, human, pilot screen (AID 572;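 active = viability at or below 10% of carrier control in both of two separate runs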;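 also: compound exposure lasted between 18 and 24 h rather than exactly 24 h; 100% = carrier-treated control wells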). The note with it: SK-BR-3 viability, CellTiter-Glo luminescence, at 10 µM, stronger effect = lower value.
The nature of assay [2]: HUVEC growth inhibition – cell-based, human, primary screen (AID 575;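 active = viability at or below 30% in both replicate assays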;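 also: 100% = median of untreated cell wells with 0.1% DMSO on each plate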). The note with it: HUVEC proliferation, CellTiter-Glo luminescence, 72 h; at 10 µM; stronger effect = lower value. In outline:
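Material: primary human umbilical vein endothelial cells / Schedule: 72 h exposure, 37 °C, 5% CO2, 30 min RT equilibration / Signal: ATP-based CellTiter-Glo luminescent read / Read-out basis: percent of median DMSO-control luminescence / Control set: 32 DMSO-only cell-control wells (high), 32 MePR drug-control wells (low) per plate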
(In ATP-based viability assays light output follows the ATP content of the culture.)

Assay [3] can be described thus: H69AR cell proliferation blockers – human, duplicate replicates, primary screen (AID 580).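 Also: 100% = mean luminescence of untreated wells and 0% = no signal.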 The settings on record: H69AR lung tumor cells viability, ATP luminescence, 72 h; at 10 µM; stronger effect = lower value.
Assay [4] in a line: MRP1 drug-resistance reversers in H69AR cells – cell-based, doxorubicin co-treatment, pilot screen (AID 601;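 active = viability loss from added drug above about 55%, and viability with drug at most 40%, in both replicates, limit read from the data, passing the limit was not always enough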). The settings on record: CellTiter-Glo, 72 h, at 10 µM; for differential viability (reversal): stronger effect = higher value.
Assay [5] in a line: yeast transport mutant growth inhibition pilot in 384-well plates, post-Golgi transport modulator project (AID 636; in the data active = inhibition above about 31%). The settings on record: absorbance 615 nm, about 18 h, stronger effect = higher value.
The nature of assay [6]: growth suppression of yeast trafficking mutant, preliminary HTS, modulators of trafficking downstream of Golgi apparatus project, 1536-format plate, OD 615 nm (AID 637; in the data active = inhibition above about 30%). The note with it: yeast transport mutant growth, absorbance 615 nm, 18 h; stronger effect = higher value.
Setting [7] is: H69AR cells + 2 uM doxorubicin, measured here: viability with 2 uM doxorubicin, stronger effect = lower value.
Setting [8] is: H69AR cells, compound alone cytotoxicity.

Each structure is given as a SMILES string. The source made the active and inactive calls.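 The calls were made as follows, unless noted: active = viability at or under a set limit in both replicates, limit being median viability minus 3 SD (cut at about 48% in these data, passing the limit was not always enough); inconclusive = at or under the limit in just one replicate; inactive = at or above the limit in both replicates.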

Turning to `Cc1cc(=O)n(CCO)c(O)c1C#N`, the viability (usually a read-out of living cells in per cent, often relative to untreated cells) is 81.5% (inactive) in assay [1]; 107% (inactive) in assay [2]; 95.1% (inactive) in assay [3]; 101% in assay [4] (setting [7]); 95.1% in assay [4] (setting [8]). Moreover, the differential viability (reversal) in assay [4] (H69AR cells + 2 uM doxorubicin) was -5.74% (inactive). In addition, the inhibition – broadly, the drop in the measured response relative to a control, in per cent – in assay [5] was -3.95% (inactive); in assay [6], 22.8% (inactive).

In the case of `CCOC(=O)N1CCC(NC(=O)Cc2ccc(-n3c(=O)[nH]c4ccccc4c3=O)cc2)CC1`, the viability was 103% (inactive) in assay [1]; 97.6% (inactive) in assay [2]; 96.4% (inactive) in assay [3]; 88.5% in assay [4] (setting [7]); 96.4% in assay [4] (setting [8]). Besides, in assay [4] (H69AR cells + 2 uM doxorubicin), the differential viability (reversal) is 7.9% (inactive). Further, the inhibition in assay [5] is -5.06% (inactive); in assay [6], 0% (inactive).

`C=CCn1c(SCn2nnc3ccccc3c2=O)nnc1-c1ccc(Br)cc1`: the viability is 97% (inactive) in assay [1]; 94.2% (inactive) in assay [2]; 89.1% (inactive) in assay [3]; 82% in assay [4] (setting [7]); 89.1% in assay [4] (setting [8]). For the same molecule, in assay [4] (H69AR cells + 2 uM doxorubicin), the differential viability (reversal) was 7.09% (inactive). The inhibition in assay [5] was 43.2% (active); in assay [6], 31.6% (active).

As for `CC(C)C[C@H](NC(=O)Nc1cccc(C(F)(F)F)c1)C(=O)O`, the viability in assay [1] is 115% (inactive); in assay [2] it was 98.1% (inactive); in assay [3] it was 106% (inactive); in assay [4] (setting [7]) it was 91.8%; in assay [4] (setting [8]) it was 106%. Further, in assay [4] (H69AR cells + 2 uM doxorubicin), the differential viability (reversal) is 14.6% (inactive). Moreover, the inhibition was -4.25% (inactive) in assay [5] and -0.81% (inactive) in assay [6].

For the molecule `COc1ccc(OC)c(S(=O)(=O)Nc2ccccc2SC)c1`, the viability in assay [1] is 72% (inactive); in assay [2] it was 83.7% (inactive); in assay [3], 100% (inactive); in assay [4] (setting [7]), 81%; in assay [4] (setting [8]), 100%. Also, the differential viability (reversal) in assay [4] (H69AR cells + 2 uM doxorubicin) is 18.9% (inactive). Besides, the inhibition is -5.34% (inactive) in assay [5] and -1.45% (inactive) in assay [6].

On to `Fc1cccc(Cl)c1Cn1nnc2c(NCc3ccccn3)ncnc21`, for which the viability is 76% (inactive) in assay [1]; 92.9% (inactive) in assay [2]; 105% (inactive) in assay [3]; 91.1% in assay [4] (setting [7]); 105% in assay [4] (setting [8]). Further, the differential viability (reversal) in assay [4] (H69AR cells + 2 uM doxorubicin) is 14.2% (inactive). For the same molecule, the values for the inhibition in assay [5] and in assay [6] were -4.66% (inactive) and -4.84% (inactive), respectively.

For `CC1CCN(CCCNC(=O)c2coc3nc4ccccc4nc23)CC1`, the viability is 148% (inactive) in assay [1]; 90.6% (inactive) in assay [2]; 92.9% (inactive) in assay [3]; 99.3% in assay [4] (setting [7]); 92.9% in assay [4] (setting [8]). In addition, in assay [4] (H69AR cells + 2 uM doxorubicin), the differential viability (reversal) was -6.4% (inactive). Moreover, the inhibition is -2.73% (inactive) in assay [5] and -2.13% (inactive) in assay [6].

As for `O=C(Nc1ccccc1C(=O)NCCCn1ccnc1)c1ccccc1`, the viability in assay [1] was 81% (inactive); in assay [2], 94.4% (inactive); in assay [3] it was 96.8% (inactive); in assay [4] (setting [7]), 87.6%; in assay [4] (setting [8]), 96.8%. For the same molecule, the differential viability (reversal) in assay [4] (H69AR cells + 2 uM doxorubicin) is 9.21% (inactive). In addition, the inhibition in assay [5] was -6.62% (inactive); in assay [6], -8% (inactive).

As for `O=C(COC(=O)c1cccc(S(=O)(=O)N2CCc3ccccc32)c1)NC1CCS(=O)(=O)C1` (centres undefined), the viability in assay [1] was 90% (inactive); in assay [2] it was 114% (inactive); in assay [3] it was 102% (inactive); in assay [4] (setting [7]), 101%; in assay [4] (setting [8]), 102%. The differential viability (reversal) in assay [4] (H69AR cells + 2 uM doxorubicin) was 0.47% (inactive). In addition, the inhibition in assay [5] was -4.05% (inactive); in assay [6] it was -7.64% (inactive).

For the molecule `O=C(Nc1ccc2c(c1)OCO2)N1CCN(c2ncccn2)CC1`, the viability in assay [1] is 126% (inactive); in assay [2], 106% (inactive); in assay [3], 85.5% (inactive); in assay [4] (setting [7]) it was 108%; in assay [4] (setting [8]), 85.5%. Further, the differential viability (reversal) in assay [4] (H69AR cells + 2 uM doxorubicin) is -22.1% (inactive). In addition, the figures for the inhibition in assay [5] and in assay [6] were -8.49% (inactive) and -1.64% (inactive), respectively.

For the molecule `Cc1ccc(S(=O)(=O)NCC(=O)OCC(=O)Nc2ncc(Cl)cc2Cl)cc1`, the viability in assay [1] is 82% (inactive); in assay [2], 91.2% (inactive); in assay [3], 99.6% (inactive); in assay [4] (setting [7]), 116%; in assay [4] (setting [8]), 99.6%. Moreover, the differential viability (reversal) in assay [4] (H69AR cells + 2 uM doxorubicin) was -16.6% (inactive). For the same molecule, the inhibition is -5.21% (inactive) in assay [5] and 1.45% (inactive) in assay [6].

Consider `O=S(=O)(Nc1nc2ccccc2nc1NCc1ccco1)c1cccs1`, for which the viability is 91% (inactive) in assay [1]; 100% (inactive) in assay [2]; 29% (active) in assay [3]; 51.9% in assay [4] (setting [7]); 29% in assay [4] (setting [8]). The differential viability (reversal) in assay [4] (H69AR cells + 2 uM doxorubicin) is -23% (inactive). Besides, the results for the inhibition in assay [5] and in assay [6] were -5.68% (inactive) and 0.73% (inactive), respectively.

As to `COc1cc(CC(=O)Oc2ccc3c(c2)OCO3)cc(OC)c1OC`, the viability in assay [1] was 98% (inactive); in assay [2] it was 104% (inactive); in assay [3], 84.8% (inactive); in assay [4] (setting [7]), 84.2%; in assay [4] (setting [8]), 84.8%. The differential viability (reversal) in assay [4] (H69AR cells + 2 uM doxorubicin) is 0.695% (inactive). Also, the figures for the inhibition in assay [5] and in assay [6] were -2.93% (inactive) and 2.91% (inactive), respectively.

For the molecule `N#CC1=C(N)N(c2ccccc2)C(c2ccccc2)C1(C#N)C#N` (centres undefined), the viability in assay [1] is 84.5% (inactive); in assay [2], 81.6% (inactive); in assay [3], 80.1% (inactive); in assay [4] (setting [7]) it was 78.8%; in assay [4] (setting [8]), 80.1%. Besides, in assay [4] (H69AR cells + 2 uM doxorubicin), the differential viability (reversal) is 1.28% (inactive). The inhibition is -6.27% (inactive) in assay [5] and -0.97% (inactive) in assay [6].

For `COc1ccccc1OCc1ccc(C(=O)N2CCN(C(=O)c3ccco3)CC2)cc1`, the viability in assay [1] is 116% (inactive); in assay [2], 111% (inactive); in assay [3], 99.2% (inactive); in assay [4] (setting [7]), 93.9%; in assay [4] (setting [8]), 99.2%. The differential viability (reversal) in assay [4] (H69AR cells + 2 uM doxorubicin) was 5.35% (inactive). For the same molecule, the inhibition in assay [5] is -4.13% (inactive); in assay [6] it was -9.82% (inactive).

In the case of `COc1ccccc1NC(=O)NCc1ccc2c(c1)OCO2`, the viability in assay [1] is 87% (inactive); in assay [2], 101% (inactive); in assay [3], 93% (inactive); in assay [4] (setting [7]) it was 94.4%; in assay [4] (setting [8]) it was 93%. In addition, the differential viability (reversal) in assay [4] (H69AR cells + 2 uM doxorubicin) is -1.33% (inactive). Further, the figures for the inhibition in assay [5] and in assay [6] were -4.13% (inactive) and -3.82% (inactive), respectively.

Turning to `CCN(CC)CCOC(=O)C(c1ccccc1)c1ccccc1`, the viability was 81% (inactive) in assay [1]; 81.1% (inactive) in assay [2]; 101% (inactive) in assay [3]; 93.2% in assay [4] (setting [7]); 101% in assay [4] (setting [8]). Also, the differential viability (reversal) in assay [4] (H69AR cells + 2 uM doxorubicin) is 7.5% (inactive). Also, the inhibition is -4.81% (inactive) in assay [5] and 1.67% (inactive) in assay [6].

`Cc1ccc(S(=O)(=O)N2CCN(C(=O)CSC3CCCC3)CC2)c(C)c1`: the viability was 74% (inactive) in assay [1]; 87.4% (inactive) in assay [2]; 81.6% (inactive) in assay [3]; 88.8% in assay [4] (setting [7]); 81.6% in assay [4] (setting [8]). Moreover, the differential viability (reversal) in assay [4] (H69AR cells + 2 uM doxorubicin) was -7.29% (inactive). The inhibition in assay [5] was -9.59% (inactive); in assay [6] it was -5.32% (inactive).
